These results are taken from PubChem BioAssay AID588736 (Vanderbilt Specialized Chemistry Center, 2011).

Activity calls are given as the source filed them.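 Rule for the calls: active = compound halving or more than doubling glutamate potency, or top glutamate response under 75% or over 125% of control; inactive = the rest.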

The target of the assay is Metabotropic glutamate receptor 1 (Rattus norvegicus) (UniProt P23385). Nature of the assay: mGlu1 agonist potency fold-shift by compound – calcium fluorescence, HEK293A cells, rat, selectivity assay for mGlu5 PAM project, profiling panel (AID 588736). The settings on record: glutamate CRC shift, at 10 µM; for Emax: measured here: glutamate Emax with compound; for Emin: measured here: glutamate Emin with compound, stronger effect = higher value. Summed up: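 System: rat mGlu1 in HEK293A cells; control set: vehicle-treated glutamate curves as reference for maximal response; measured by: calcium fluorescence with Fluo4-AM dye, 1 µM final; times: compound added at 1.5 s, glutamate curve at 142 s; doses: test compound at a single 10 µM final, or vehicle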
Metabotropic glutamate receptor 1 (Rattus norvegicus), sequence (P23385 whole entry, looked up): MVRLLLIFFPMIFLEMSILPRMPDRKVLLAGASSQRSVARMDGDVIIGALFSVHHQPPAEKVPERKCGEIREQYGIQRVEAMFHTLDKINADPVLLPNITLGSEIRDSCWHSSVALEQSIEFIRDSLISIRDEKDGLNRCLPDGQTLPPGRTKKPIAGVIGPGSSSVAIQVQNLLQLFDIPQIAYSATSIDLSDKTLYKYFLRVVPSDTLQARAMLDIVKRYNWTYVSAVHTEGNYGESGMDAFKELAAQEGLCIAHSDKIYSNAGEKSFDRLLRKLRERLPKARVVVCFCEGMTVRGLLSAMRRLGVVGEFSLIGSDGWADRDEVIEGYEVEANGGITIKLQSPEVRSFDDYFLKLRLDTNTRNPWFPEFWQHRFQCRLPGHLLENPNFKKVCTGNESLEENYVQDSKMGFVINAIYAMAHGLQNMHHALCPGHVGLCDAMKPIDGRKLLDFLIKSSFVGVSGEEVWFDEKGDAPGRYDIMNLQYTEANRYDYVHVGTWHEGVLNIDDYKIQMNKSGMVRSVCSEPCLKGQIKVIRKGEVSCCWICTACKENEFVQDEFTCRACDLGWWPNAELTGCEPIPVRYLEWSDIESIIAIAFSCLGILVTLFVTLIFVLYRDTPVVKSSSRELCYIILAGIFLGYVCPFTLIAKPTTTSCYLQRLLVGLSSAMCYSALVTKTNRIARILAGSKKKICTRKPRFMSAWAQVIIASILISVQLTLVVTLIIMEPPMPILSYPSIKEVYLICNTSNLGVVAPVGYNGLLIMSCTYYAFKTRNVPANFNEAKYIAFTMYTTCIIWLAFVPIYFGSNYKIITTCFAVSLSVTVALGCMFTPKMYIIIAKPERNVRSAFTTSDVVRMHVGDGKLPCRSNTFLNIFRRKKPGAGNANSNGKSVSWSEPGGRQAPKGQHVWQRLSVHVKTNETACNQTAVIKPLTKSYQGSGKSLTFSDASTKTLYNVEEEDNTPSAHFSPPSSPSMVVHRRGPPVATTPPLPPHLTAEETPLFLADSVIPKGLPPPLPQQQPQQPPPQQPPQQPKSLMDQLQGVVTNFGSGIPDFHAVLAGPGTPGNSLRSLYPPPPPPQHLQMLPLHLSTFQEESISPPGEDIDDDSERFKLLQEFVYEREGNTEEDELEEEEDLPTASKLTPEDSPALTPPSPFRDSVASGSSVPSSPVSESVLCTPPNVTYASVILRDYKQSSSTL

A word on the Emax: it is the greatest response seen or fitted, relative to the assay's reference. `C[C@@H](NC(=O)c1ccc(C#Cc2cccc(F)c2)cn1)C(C)(C)O`: the fold shift was 1.43 (inactive), the maximal response (Emax) came out at 94% and the Emin came out at 1%.

With `CC1(NC(=O)c2ccc(C#Cc3cccc(F)c3)cn2)COC1`, the fold shift is 0.93 (inactive), the Emax is 91% and the Emin worked out at 1%.
